Results reported in PMC3731742 (Journal of biomolecular screening, 2011).
Values joined by “and” are separate entries in the source; they are usually repeats but may differ in a detail not shown here. Identical values can stand only once. Like-named read-outs stand apart in the source and are kept apart here.

How the values were obtained:
[1] = test system: Microtubule-associated protein tau; conditions: PubChem, tau aggregation; cited from earlier work
[2] = test system: Nuclear receptor ROR-gamma; conditions: PubChem; cited from earlier work
Mint1 = conditions: PubChem; cited from earlier work
[3] = test system: Phosphopantetheinyl transferase; conditions: PubChem; cited from earlier work
SV40 virus = experiment: Cytoprotection assay with SV40 virus in BSC-40 cells; type: cell-based; conditions: 50 μM, BSC-40 cells + SV40, 120 h
[4] = test system: TAg-dependent DNA replication; experiment: TAg-dependent DNA replication assay; type: biochemical, SV40; conditions: HeLa cell lysate, radiolabelled nucleotides
Summary of the method: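 TAg recruits replication machinery from HeLa cell lysate to copy a reporter plasmid carrying the SV40 origin, incorporating trace radiolabelled nucleotides over time. Test compound added at 30, 100 and 300 µM.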

[5] = test system: Hydroxyprostaglandin dehydrogenase 15-(NAD) isoform 1; conditions: PubChem; cited from earlier work
Aldehyde dehydrogenase 1 = conditions: PubChem; cited from earlier work
BSC-40 cells = experiment: Cytotoxicity in BSC-40 cells; type: cell-based, African green monkey; conditions: cells + compound only, 5 days
[6] = target: SV40 large T antigen ATPase activity (Simian virus 40, UniProt P03070); experiment: SV40 TAg ATPase primary assay; type: biochemical; conditions: 1% DMSO; for IC50: 1536-well, ADP Hunter, 1 mM ATP
Chain of SV40 large T antigen ATPase activity (P03070 whole entry): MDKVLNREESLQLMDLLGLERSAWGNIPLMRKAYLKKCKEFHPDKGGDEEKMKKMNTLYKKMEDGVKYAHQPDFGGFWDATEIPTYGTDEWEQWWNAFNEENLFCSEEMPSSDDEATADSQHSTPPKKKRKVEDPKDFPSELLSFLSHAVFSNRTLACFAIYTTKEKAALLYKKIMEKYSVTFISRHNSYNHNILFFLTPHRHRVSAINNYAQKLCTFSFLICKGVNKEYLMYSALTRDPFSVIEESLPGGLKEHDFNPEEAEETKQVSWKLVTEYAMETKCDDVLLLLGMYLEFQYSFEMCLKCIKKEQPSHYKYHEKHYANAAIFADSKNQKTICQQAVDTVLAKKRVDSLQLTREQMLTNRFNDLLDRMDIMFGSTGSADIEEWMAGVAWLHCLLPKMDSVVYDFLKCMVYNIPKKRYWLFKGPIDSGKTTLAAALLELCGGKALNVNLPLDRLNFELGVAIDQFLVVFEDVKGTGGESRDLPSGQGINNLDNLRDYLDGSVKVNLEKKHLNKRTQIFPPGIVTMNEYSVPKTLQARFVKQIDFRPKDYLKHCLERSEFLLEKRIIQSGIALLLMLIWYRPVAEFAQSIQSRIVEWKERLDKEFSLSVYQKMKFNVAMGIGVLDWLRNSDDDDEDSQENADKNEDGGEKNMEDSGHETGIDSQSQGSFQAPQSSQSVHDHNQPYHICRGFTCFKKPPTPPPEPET
Summary of the method: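 Purified TAg (10.8 ng/well, added from 14.4 ng/µL) in 100 mM Tris-HCl pH 7.4, 20 mM KCl, 6 mM MgCl2, 0.1 mg/mL BSA; control added before enzyme, preincubated 30 min ambient; 5 mM ATP stock added, 120 min ambient; 1.25 µL reaction. ADP Hunter fluorescence, ex/em 530/590 nm bottom read. % inhibition normalized to median enzyme control and high-dose control wells.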

TAg = conditions: read-out: IC50 for MAL2-11B; ref 21 (Huryn et al.); cited from earlier work
[7] = Compound aggregation in steady-state ATP assays; type: physicochemical; conditions: 20-μL steady-state ATP assay; previously observed in the laboratory

Row | Structure (SMILES) | identified as hit (inhibitor) against target [1] | identified as hit (inhibitor) against target [2] | identified as hit (inhibitor) against target (Mint1) | identified as hit (inhibitor) against target [3] | effect on TAg-dependent DNA replication at 300 μM [4] | identified as hit (inhibitor) against target [5] | identified as hit (inhibitor) against target (Aldehyde dehydrogenase 1) | further results
1 | Cc1cc(C)c2c(=O)n(CC(=O)Nc3cccc(Cl)c3C)sc2n1 [SID 85281218] | Microtubule-associated protein tau | Nuclear receptor ROR-gamma | Mint1 | Phosphopantetheinyl transferase |  |  |  | 
2 | ClC(Cl)(c1nnnn1-c1ccccc1)c1nnnn1-c1ccccc1 [SID 85281215] | Microtubule-associated protein tau | Nuclear receptor ROR-gamma | Mint1 | Phosphopantetheinyl transferase | DNA replication was absent | Hydroxyprostaglandin dehydrogenase 15-(NAD) isoform 1 | Aldehyde dehydrogenase 1 | sustained cell viability in the cytoprotection assay (SV40 virus): 16%
3 | Nc1nc2ccc(S(=O)(=O)N3CCCCC3)cc2s1 [SID 85281217] | Microtubule-associated protein tau |  | Mint1 | Phosphopantetheinyl transferase |  | Hydroxyprostaglandin dehydrogenase 15-(NAD) isoform 1 | Aldehyde dehydrogenase 1 | 
4 | CC(C)(c1ccc(O)cc1)c1ccc(O)cc1 [SID 92277586, Bisphenol A] |  |  |  |  | complete inhibition |  |  | effect on TAg-dependent DNA replication at 100 μM ([4]; 100 μM): some inhibition; TC50 (50% toxic concentration) (BSC-40 cells): 7.94 µM; IC50 ([6]; IC50, inhibition of TAg ATPase activity in the primary assay): 41 µM and 41.4 µM
5 | CC1=C(C(=O)OCc2ccccc2)C(c2ccc(-c3ccccc3)cc2)NC(=O)N1CCCCCC(=O)O (stereo not shown) [MAL2-11B, reference compound] |  |  |  |  |  |  |  | IC50 (TAg): 50 µM; inhibition of TAg activity ([6]; MAL2-11B at 100 μM final, average): 80%; IC50 ([6]; read-out: IC50, inhibition of TAg ATPase activity in the primary assay): 19.5 µM; final concentration at which compound aggregation was observed [7]: > 300 µM
